Compound activity from PubChem BioAssay.
This is a sample that favours compounds with a hit; in the whole collection about 2.2% have one here.
FGF22 binding: shifts melting point of recombinant human FGF22; Q9HCT0; recombinant FGF22 thermal shift, SYPRO orange fluorescence; percent of sucrose octasulfate shift, DMSO zero; activity (Tm shift, normalised), % at 9.99 µM; 340,000 tested, 1.5% active; AID 651658;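 active = mean Tm shift, scaled 0 neutral to 100 positive control, at about 1.3% or above, every replicate too, limit read from the data; inconclusive = no clear call, values can overlap the other calls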
Target sequence (Q9HCT0 whole entry, looked up): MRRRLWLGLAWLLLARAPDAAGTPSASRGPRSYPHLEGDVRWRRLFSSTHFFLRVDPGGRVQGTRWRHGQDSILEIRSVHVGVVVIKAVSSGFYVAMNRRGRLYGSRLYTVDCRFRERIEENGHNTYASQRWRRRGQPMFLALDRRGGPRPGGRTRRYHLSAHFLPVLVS
S100A4 MyoIIA: blocks human S100A4 binding to myosin IIA peptide | AID 652163 | S100A4/TAMRA-MyoIIA peptide fluorescence polarization | 360,000 tested, 0.14% active | inhibition, % at 10.7 µM;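 active = mean inhibition of at least 70% across replicates, with every replicate also reaching that level; inconclusive = mean inhibition reaches 70% but some replicates fall short; inactive = mean inhibition below 70%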
Target sequence (P26447 whole entry, looked up): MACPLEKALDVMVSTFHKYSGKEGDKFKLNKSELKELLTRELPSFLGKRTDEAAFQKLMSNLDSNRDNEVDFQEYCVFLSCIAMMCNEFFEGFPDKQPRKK
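Material: S100A4 monomer (human). Medium: Calcium-containing HEPES buffer, pH 7.2. Probe or stimulus: labelled myosin peptide probe, 5 nM. Compound dosing: one concentration per compound. Timing: polarization read 5 min after assay mix addition, stable 5–60 min. Benchmarks: DMSO as neutral control, TFP as positive control.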
dFosB act: mouse delta FosB homodimer activation | P13346 | purified delta FosB, TAMRA-CDK5 oligo fluorescence polarization; percent of positive-control signal above neutral wells | activation, % at 25 µM | 340,000 tested, 0.99% active | AID 493131;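 active = mean activation above about 17%, with every replicate also reaching it, limit read from the data, passing the limit was not always enough; inconclusive = only one of the two conditions met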
Target sequence (P13346 whole entry, looked up): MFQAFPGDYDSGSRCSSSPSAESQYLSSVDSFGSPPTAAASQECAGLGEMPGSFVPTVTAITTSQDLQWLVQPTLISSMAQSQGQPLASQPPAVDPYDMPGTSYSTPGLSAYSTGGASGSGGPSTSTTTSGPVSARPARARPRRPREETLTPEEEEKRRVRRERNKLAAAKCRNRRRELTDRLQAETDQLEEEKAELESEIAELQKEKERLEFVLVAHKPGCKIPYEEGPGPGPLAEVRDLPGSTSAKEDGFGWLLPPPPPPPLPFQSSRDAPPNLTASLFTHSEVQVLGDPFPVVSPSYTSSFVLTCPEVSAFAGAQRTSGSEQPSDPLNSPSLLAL
CFTR F508del cor: correctors of CFTR F508del function in bronchial epithelial cells; CFBE cells, YFP halide quenching; stimulated with forskolin plus potentiator P3; % fluorescence drop versus neutral controls; activity (quench increase), % at 7.58 µM; 350,000 tested, 0.36% active;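 active = mean added fluorescence quench of at least 8% versus neutral control, with both replicates also reaching 8%; inconclusive = only one of the mean or replicate conditions met; inactive = mean below 8% and not both replicates reaching 8%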;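 also: cells transiently co-express mutant CFTR-F508del with the halide-sensitive YFP; corrector assay measuring rescue of mutant channel to the surface after 24 h compound exposure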
Each line names hits and unclear results; the compound was inactive in the other large screens; ! = not confirmed by another sample.

Cc1ccc(OCC(=O)Nc2ccc(N3CCN(S(C)(=O)=O)CC3)cc2)cc1	FGF22 binding 43
Cn1[nH]c(C(F)(F)F)c(C=NCc2ccc(Cl)cc2)c1=O	none
O=C(C[C@@H]1C[C@@H]2c3cc(NC(=O)Nc4ccccc4)ccc3O[C@@H]2[C@@H](CO)O1)NCc1ccccc1	none (no result: dFosB act)
Cc1cccc(-c2ccc([C@H]3[C@@H](CO)N4CCCCN(S(=O)(=O)c5cccc(C)c5)C[C@H]34)cc2)c1	none (no result: dFosB act)
Cc1noc(C)c1S(=O)(=O)N(C)C[C@@H]1OCCCC[C@@H](C)Oc2ccc(NS(=O)(=O)c3ccc(Cl)cc3)cc2C(=O)N([C@@H](C)CO)C[C@@H]1C	none (no result: dFosB act)
CS(=O)(=O)N1CC2(C1)[C@H](c1ccccc1)[C@H](CO)N2CCC(F)(F)F	none (no result: dFosB act)
CCNC(=O)C1(C)CCCN(C(=O)c2sc(-c3ccccc3)nc2C)C1 (configuration not stated)	FGF22 binding 43 (no result: dFosB act)
N/C(=N\OC(=O)COc1cc(Cl)c(Cl)cc1Cl)c1ccncc1	FGF22 binding 43.1 (no result: dFosB act)
Cc1ccccc1S(=O)(=O)N1C[C@@H]2N[C@H](C1)C2c1ccc(-c2cccc(C#N)c2)cc1 (some centres not stated)	CFTR F508del cor 8.4! (no result: S100A4 MyoIIA, dFosB act)
O=C(Nc1cccc(Cl)c1)N1C[C@@H]2[C@H](c3ccccc31)[C@H](CO)N2Cc1ccccc1Cl	none (no result: dFosB act)
O=C(N/N=C/c1ccccc1F)c1cc2c(ccc3ccccc32)o1	none
COc1ccccc1C(=O)Nc1ccc2c(c1)nc(CCNC(=O)c1ccco1)n2C	CFTR F508del cor 10
CCC(C)c1ccccc1O (configuration not stated)	none
O=S(=O)(c1ccc(F)cc1)N1CCN(C(=S)NCc2ccccc2)CC1	FGF22 binding 43.7
O=C1OC(c2ccccc2)(c2ccccc2)c2ccsc21	FGF22 binding 44 (no result: dFosB act)
COc1ccc(S(=O)(=O)N(C)C[C@@H]2Oc3ccc(NC(=O)Nc4c(C)noc4C)cc3CC(=O)N([C@@H](C)CO)C[C@@H]2C)cc1	none (no result: dFosB act)
Cc1ccc(/C=C/C(=O)O)cc1S(=O)(=O)Nc1ccccc1C(=O)O	FGF22 binding 43
O=C(C[C@H]1CC[C@@H]2[C@H](COC[C@H](O)CN2C(=O)Nc2ccc3c(c2)OCO3)O1)N1CCN(c2ccccc2)CC1	S100A4 MyoIIA 123.1 (no result: dFosB act)
C[C@H]1CN([C@@H](C)CO)C(=O)Cc2cc(NC(=O)C3CC3)ccc2O[C@@H]1CN(C)S(=O)(=O)c1ccc(F)cc1	none (no result: dFosB act)
O=C1CCCC2=C1C(c1ccccc1)CC(=O)N2c1ccc(F)cc1F (configuration not stated)	FGF22 binding 43
C[C@@H]1CCCCO[C@H](CN(C)Cc2ccc3c(c2)OCO3)[C@H](C)CN([C@@H](C)CO)C(=O)c2cc(NC(=O)c3ccncc3)ccc2O1	none (no result: dFosB act)
CC(C)C(NC(=O)c1ccccc1F)C(=O)NCc1ccccc1 (configuration not stated)	none
CCN(CC)S(=O)(=O)c1ccc(NC(=O)c2cccs2)cc1	FGF22 binding 43
Cc1[nH]c2ccccc2c1/C=N/Nc1ccccc1[N+](=O)[O-]	FGF22 binding 1.9
COc1ccc(C(Nc2ccccn2)c2c(NC(=O)c3ccco3)sc(C)c2C)cc1 (configuration not stated)	FGF22 binding 43.7
Cc1cc(C)c2oc(C(=O)Nc3ccc(S(=O)(=O)Nc4nccs4)cc3)cc(=O)c2c1	FGF22 binding 43.1
O=C1CCCN1c1nccs1	FGF22 binding 44
CCCC(=O)Nc1ccc2c(c1)C(=O)N(C)[C@H]1CC[C@H](CC(=O)NCC3CCCCC3)O[C@@H]1CO2	none (no result: dFosB act)
Cc1ccc(-c2nc(Nc3ccc(O)cc3)c3ccccc3n2)cc1	none
Cc1noc(C)c1S(=O)(=O)Nc1ccc2c(c1)C(=O)N([C@@H](C)CO)C[C@H](C)[C@@H](CN(C)Cc1ccc3c(c1)OCO3)OCCCC[C@@H](C)O2	none (no result: dFosB act)
Fc1cccc(/C=N/NC(=S)Nc2ccccc2Cl)c1	none (no result: FGF22 binding, S100A4 MyoIIA, CFTR F508del cor)
Cc1ccc(-c2nnc(SCC(N)=O)n2C)cc1	FGF22 binding 43.0
O=C(c1ccncc1)N1C[C@@H]2[C@H](c3ccccc31)[C@@H](CO)N2C(=O)CN1CCOCC1	S100A4 MyoIIA 97 (no result: dFosB act)
CCN1[C@@H]2Cn3c(ccc(/C=C/c4ccccc4)c3=O)[C@H]1[C@@H](C(=O)NC1Cc3ccccc3C1)[C@@H]2CO	none (no result: FGF22 binding, dFosB act)
C[n+]1c(-c2ccccc2)cc2c(=Cc3ccccc3)c3ccccc3n21	none
C=CC[C@]12N=C(c3ccc(OCCCO)cc3)O[C@H]1c1ccccc1CN(Cc1ccccc1)C2=O	none (no result: dFosB act)
CCOC(=O)c1ccc(NC(=O)CSc2nc3sc(C(=O)O)c(C)c3c(=O)[nH]2)cc1	FGF22 binding 43
CCOC(=O)c1c(NC(=O)Cn2c(C)nc3ccccc32)sc2c1CCC2	none (no result: FGF22 binding, S100A4 MyoIIA, CFTR F508del cor)
CC1(C)Cc2nc3sc4c(SCC(=O)NCc5ccco5)ncnc4c3cc2CO1	none (no result: FGF22 binding, S100A4 MyoIIA, CFTR F508del cor)
Cc1ccc(OCC(=O)Nc2ccc(N3CCCC3)cc2)cc1C	none (no result: FGF22 binding, S100A4 MyoIIA, CFTR F508del cor)
COCc1ccc(CN2CCc3c([nH]c4ccccc34)C2CC(C)C)o1 (configuration not stated)	FGF22 binding 43
CN(Cc1cccs1)C(=O)c1ccc(S(=O)(=O)N2CCCCC2)cc1	none
CCN1CCN(C(=O)c2cc(S(=O)(=O)Nc3ccc(S(C)(=O)=O)cc3)ccc2Cl)CC1	none
CC1(C)CC(=O)C(CC(=O)Nc2cc(C(F)(F)F)ccc2Cl)C(=O)C1	FGF22 binding 44
O=C(C[C@@H]1C=C[C@@H](NC(=O)c2ccc3c(c2)OCO3)[C@H](CO)O1)NCc1ccc(F)cc1	none (no result: dFosB act)
C[C@H](O)C#Cc1cnc2c(c1)C(=O)N([C@H](C)CO)C[C@@H](C)[C@H](CN(C)Cc1cccc(C(=O)O)c1)O2	none (no result: dFosB act)
CCCCSc1nnc(-c2ccccc2NC(C)=O)c(=O)[nH]1	FGF22 binding 43
COc1ccccc1CNC(=O)C[C@@H]1C[C@H]2c3cc(NC(=O)Nc4ccccc4F)ccc3O[C@H]2[C@@H](CO)O1	none (no result: dFosB act)
CC1=Nc2cc(C(=O)NCC3CCCO3)ccc2Sc2ccc(Br)cc21 (configuration not stated)	CFTR F508del cor 13.0
CC(=O)NC(c1cccs1)c1cc(F)c2cccnc2c1O (configuration not stated)	FGF22 binding 43
CN1C(=O)c2cc(NC(=O)c3cccc(F)c3)ccc2OC[C@@H]2O[C@H](CC(=O)N3CCc4ccccc4C3)CC[C@H]21	none (no result: dFosB act)
CN(C)CCCN(C(=O)c1ccc(S(=O)(=O)N2CCc3ccccc3C2)cc1)c1nc2ccc(F)cc2s1	dFosB act 69
COc1ccc(C(C(=O)NCc2ccccc2)N(C(=O)c2snc(C(N)=O)c2N)c2ccccc2OC)cc1 (configuration not stated)	none
C[C@@H]1CN([C@@H](C)CO)C(=O)c2ccccc2-c2ccccc2CO[C@@H]1CN(C)S(=O)(=O)CC(F)(F)F	none (no result: dFosB act)
Cn1c(-c2csc(-c3ccccc3)n2)n[nH]c1=S	FGF22 binding 43.8
Cc1ccc(S(=O)(=O)N(C)C[C@@H]2OCCCC[C@@H](C)Oc3ccc(NS(=O)(=O)c4ccc(Cl)cc4)cc3C(=O)N([C@H](C)CO)C[C@@H]2C)cc1	none (no result: dFosB act)
C/C=C/COC(=O)c1[nH]c2c(c1C)C(=O)CC(c1ccc(N(C)C)cc1)C2 (configuration not stated)	dFosB act 85
CS(=O)(=O)N1CCCCN2[C@H](CO)[C@@H](c3ccc(Br)cc3)[C@@H]2C1	none (no result: dFosB act)
NNC(=O)c1[nH]c2ccc(Cl)cc2c1-c1ccccc1	CFTR F508del cor 17
Cc1ccc(/C=C/C(=O)N2CC(=O)Nc3ccccc32)o1	FGF22 binding 44
C#CCOCCOCCOCCNc1nc(N2CCN(C(=O)[C@H](CCCN=C(N)N)n3cc(C(N)[C@@H](C)CC)nn3)CC2)nc(N2CCN(C(=O)[C@H](CC(N)=O)n3cc([C@@H](N)C(C)C)nn3)CC2)n1 (some centres not stated)	none
COCCCNc1c2c3c(cccc3[nH]c1=O)C(=O)c1ccccc1-2	S100A4 MyoIIA 127, CFTR F508del cor 46
Cc1ccc(/C(O)=C2/C(=O)C(=O)N(CCN3CCOCC3)C2c2cccnc2)cc1 (configuration not stated)	none (no result: FGF22 binding, S100A4 MyoIIA, CFTR F508del cor)
